Reference: ChEMBL document CHEMBL1142545, “1,3-Dialkyl-8-(hetero)aryl-9-OH-9-deazaxanthines as potent A2B adenosine receptor antagonists: design, synthesis, structure-affinity and structure-selectivity relationships” (Bioorg Med Chem, 2008)
Values after ≈ are worked out from the molar mass of the structure shown.

What was measured:
HeLa [1] = experiment: Selectivity index, ratio of Ki for human cloned adenosine A2A receptor expressed in human HeLa cells to Ki for human cloned adenosine A2B receptor expressed in HEK293 cells; type: cell-based
Method in brief: (§1)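 SI is the ratio of Ki values. […] A1 in CHO cells: [3H]DPCPX 2 nM. A2A in HeLa cells: [3H]ZM241385 3 nM. A2B in HEK-293 cells: [3H]DPCPX 25 nM. A3 in HeLa cells: [3H]NECA 30 nM. Filtration and scintillation counting.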

Adenosine receptor A2a [2] = target: T1, Adenosine receptor A2a (Homo sapiens, UniProt P29274); experiment: Displacement of [3H]ZM241385 from human cloned adenosine A2A receptor expressed in human HeLa cells; type: cell-based
Adenosine receptor A2b [3] = target: T2, Adenosine receptor A2b (Homo sapiens, UniProt P29275); experiment: Displacement of [3H]DPCPX from human cloned adenosine A2B receptor expressed in HEK293 cells; type: cell-based
T2 sequence (P29275 whole entry): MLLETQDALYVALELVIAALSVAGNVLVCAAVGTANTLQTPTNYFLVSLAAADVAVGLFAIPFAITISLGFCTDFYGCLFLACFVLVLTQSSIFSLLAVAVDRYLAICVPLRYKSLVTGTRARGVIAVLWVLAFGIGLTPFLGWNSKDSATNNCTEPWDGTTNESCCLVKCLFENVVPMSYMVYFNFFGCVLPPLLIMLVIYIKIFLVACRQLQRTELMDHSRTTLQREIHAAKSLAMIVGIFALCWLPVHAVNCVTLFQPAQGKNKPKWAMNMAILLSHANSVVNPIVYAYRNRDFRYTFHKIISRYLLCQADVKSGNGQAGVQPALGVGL

[4] = Solubility in 50 mM Tris/HCl buffer at pH 7.4 by turbidimetric method; type: physicochemical
Method in brief: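 DMSO stock added stepwise (about 14 additions) to 50 mM Tris/HCl pH 7.4 at room temperature, final DMSO below 5%; precipitation detected as UV absorbance rise at 600–800 nm; solubility limit from bilinear fit of absorbance versus DMSO.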

[5] = Methanol-water partition coefficient, log K by RP-HPLC; type: physicochemical
Method in brief: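 Reverse-phase HPLC with water–methanol 40/60 (v/v) mobile phase at 1.0 ml/min; dead time from KI in methanol; retention times in minutes; log k from capacity factor taken as lipophilicity index.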

Adenosine receptor A3 [6] = target: T3, Adenosine receptor A3 (Homo sapiens, UniProt P0DMS8); experiment: Displacement of [3H]NECA from human cloned adenosine A3 receptor expressed in human HeLa cells; type: cell-based
Adenosine receptor A1 = target: T4, Adenosine receptor A1 (Homo sapiens, UniProt P30542); experiment: Displacement of [3H]DPCPX from human cloned adenosine A1 receptor expressed in CHO cells; type: cell-based
T4 sequence (P30542 whole entry): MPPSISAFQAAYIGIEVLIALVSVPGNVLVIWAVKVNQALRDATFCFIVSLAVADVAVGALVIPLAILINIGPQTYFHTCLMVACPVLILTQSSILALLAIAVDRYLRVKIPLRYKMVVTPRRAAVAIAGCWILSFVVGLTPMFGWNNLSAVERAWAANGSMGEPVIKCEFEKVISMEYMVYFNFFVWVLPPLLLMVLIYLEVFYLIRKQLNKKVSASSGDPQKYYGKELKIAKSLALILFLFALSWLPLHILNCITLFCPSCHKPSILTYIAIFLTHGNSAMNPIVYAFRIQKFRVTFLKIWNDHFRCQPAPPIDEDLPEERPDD

Adenosine receptor A3 [7] = target: T3, Adenosine receptor A3; experiment: Displacement of [3H]NECA from human cloned adenosine A3 receptor expressed in human HeLa cells at 1 uM; type: cell-based
Adenosine receptor A2a [8] = target: T1, Adenosine receptor A2a; experiment: Displacement of [3H]ZM241385 from human cloned adenosine A2A receptor expressed in human HeLa cells at 1 uM; type: cell-based
Method in brief: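 HeLa membranes (10 µg) in 50 mM Tris–HCl, 1 mM EDTA, 10 mM MgCl2, 2 U/mL adenosine deaminase, pH 7.4; 3 nM [3H]ZM241385, 25 °C; NECA for nonspecific binding; filtration with 4× ice-cold washes, scintillation counting; percent radioligand displacement at 1 µM.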

HEK293 = experiment: Selectivity index, ratio of Ki for human cloned adenosine A1 receptor expressed in CHO cells to Ki for human cloned adenosine A2B receptor expressed in HEK293 cells; type: cell-based; method in brief: as §1
Adenosine receptor A2a [9] = target: Adenosine receptor A2a (Rattus norvegicus, UniProt P30543); experiment: Antagonist activity at adenosine A2A receptor in Sprague-Dawley rat aorta assessed as inhibition of phenylephrine-induced contraction; type: functional, tissue-based; details: read-out: pA2 (converted)
Method in brief: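 Aorta from male Sprague-Dawley rats (200–250 g), cut into 4 mm rings in Krebs solution at 37 °C with carbogen, 2 g basal tension, stabilised 60 min. Rings were contracted with phenylephrine, then antagonist was incubated for 30 min before cumulative NECA relaxation curves. pA2 = log((EC50'/EC50) − 1) − log C, from NECA EC50 with and without antagonist.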

HeLa [10] = experiment: Selectivity index, ratio of Ki for human cloned adenosine A3 receptor expressed in human HeLa cells to Ki for human cloned adenosine A2B receptor expressed in HEK293 cells; type: cell-based; method in brief: as §1
Adenosine receptor A2b [11] = target: T5, Adenosine receptor A2b (Rattus norvegicus, UniProt P29276); experiment: Antagonist activity at adenosine A2B receptor in Wistar-Kyoto rat distal colon; details: read-out: pA2 (converted)
T5 sequence (P29276 whole entry): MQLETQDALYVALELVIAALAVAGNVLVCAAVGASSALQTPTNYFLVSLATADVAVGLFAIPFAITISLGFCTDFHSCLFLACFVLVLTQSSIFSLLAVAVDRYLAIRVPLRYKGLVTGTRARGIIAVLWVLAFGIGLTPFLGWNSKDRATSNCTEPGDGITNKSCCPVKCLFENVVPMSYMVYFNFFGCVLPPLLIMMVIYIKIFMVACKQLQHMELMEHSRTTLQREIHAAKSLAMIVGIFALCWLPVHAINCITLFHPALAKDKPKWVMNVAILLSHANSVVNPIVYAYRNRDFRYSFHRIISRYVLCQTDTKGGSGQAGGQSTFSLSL

T3 sequence (P0DMS8 whole entry): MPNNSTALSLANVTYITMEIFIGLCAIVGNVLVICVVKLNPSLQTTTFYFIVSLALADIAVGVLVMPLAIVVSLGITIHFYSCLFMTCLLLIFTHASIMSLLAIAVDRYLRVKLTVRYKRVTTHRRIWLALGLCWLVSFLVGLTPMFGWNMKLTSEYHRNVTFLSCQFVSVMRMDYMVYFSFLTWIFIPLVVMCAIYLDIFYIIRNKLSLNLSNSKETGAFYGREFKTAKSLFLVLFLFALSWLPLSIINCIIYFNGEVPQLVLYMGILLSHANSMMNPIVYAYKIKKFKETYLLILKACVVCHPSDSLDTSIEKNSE
T1 sequence (P29274 whole entry): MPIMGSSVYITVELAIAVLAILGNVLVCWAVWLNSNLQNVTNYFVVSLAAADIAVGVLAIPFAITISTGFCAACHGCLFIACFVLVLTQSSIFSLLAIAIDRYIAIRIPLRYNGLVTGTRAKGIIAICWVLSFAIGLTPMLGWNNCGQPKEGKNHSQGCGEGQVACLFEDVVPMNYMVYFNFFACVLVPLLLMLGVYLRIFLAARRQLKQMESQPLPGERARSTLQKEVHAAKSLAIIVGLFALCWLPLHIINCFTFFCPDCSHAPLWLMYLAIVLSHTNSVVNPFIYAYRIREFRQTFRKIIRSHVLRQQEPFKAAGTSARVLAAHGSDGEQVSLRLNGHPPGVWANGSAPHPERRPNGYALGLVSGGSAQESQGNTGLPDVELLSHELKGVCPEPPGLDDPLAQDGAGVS
Chain of Adenosine receptor A2a (Rattus norvegicus, UniProt P30543) (P30543 whole entry): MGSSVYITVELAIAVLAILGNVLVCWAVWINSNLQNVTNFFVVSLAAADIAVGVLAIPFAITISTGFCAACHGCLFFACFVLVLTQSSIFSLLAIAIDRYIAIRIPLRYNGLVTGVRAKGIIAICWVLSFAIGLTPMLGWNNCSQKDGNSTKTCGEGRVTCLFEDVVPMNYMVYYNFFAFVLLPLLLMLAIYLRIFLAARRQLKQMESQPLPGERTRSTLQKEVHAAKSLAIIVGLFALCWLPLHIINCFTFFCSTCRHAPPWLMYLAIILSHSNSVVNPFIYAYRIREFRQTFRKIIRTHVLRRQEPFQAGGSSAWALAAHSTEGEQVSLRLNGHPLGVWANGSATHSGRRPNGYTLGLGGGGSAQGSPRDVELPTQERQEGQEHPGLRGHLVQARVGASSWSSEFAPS

SMILES	Ki (Adenosine receptor A2a [2])	Ki (Adenosine receptor A2b [3])	Ratio Ki (HeLa [1])	other results
CCCn1c(=O)c2c(cc(-c3ccc(O)cc3)n2O)n(CCC)c1=O	102 nM	115 nM	0.89	
CCCn1c(=O)c2c(cc(-c3ccc(OC)cc3)n2O)n(CCC)c1=O	631 nM	479 nM	1.3	
CCCn1c(=O)c2[nH]c(-c3ccc(C)cc3)c(O)c2n(CCC)c1=O	89 nM	89 nM	1	solubility kinetic [4]: 30 µg/mL (≈ 87.9 µM); log K [5]: 0.83
CCCn1c(=O)c2c(cc(-c3ccc(N)cc3)n2O)n(CCC)c1=O	240 nM	155 nM	1.5	
CCCn1c(=O)c2[nH]c(-c3ccc(OCC(=O)N4CCN(Cc5ccccc5)CC4)cc3)cc2n(CCC)c1=O			42	solubility kinetic [4]: 2 µg/mL (≈ 3.68 µM); Ki (Adenosine receptor A1): 43 nM; inhibition (Adenosine receptor A3 [7]): 5%; log K [5]: 0.93
CCCn1c(=O)c2[nH]c(-c3ccccc3)cc2n(CCC)c1=O	646 nM	229 nM	2.8	Ki (Adenosine receptor A3 [6]): 96 nM; Ki (Adenosine receptor A1): 34 nM
Cn1c(=O)c2[nH]c(-c3ccccc3)c(O)c2n(C)c1=O	1470 nM	288 nM	5.1	
Cn1c(=O)c2c(cc(-c3ccccc3)n2O)n(C)c1=O		1660 nM		inhibition (Adenosine receptor A2a [8]): 12%
CCCn1c(=O)c2[nH]c(-c3ccc(S(C)(=O)=O)cc3)c(O)c2n(CCC)c1=O	28 nM	6.5 nM	4.3	Ki (Adenosine receptor A3 [6]): 295 nM; Ki (Adenosine receptor A1): 63 nM
CCCn1c(=O)c2[nH]c(-c3ccc(OC)cc3)cc2n(CCC)c1=O	199 nM	490 nM	0.41	solubility kinetic [4]: 28 µg/mL (≈ 82 µM); log K [5]: 0.71
CCCn1c(=O)c2c(cc(-c3ccccc3)n2O)n(CCC)c1=O		676 nM		Ki (Adenosine receptor A1): 25 nM; inhibition (Adenosine receptor A3 [7]): 30%; inhibition (Adenosine receptor A2a [8]): 32%
Cc1ccc(-c2cc3c([nH]2)c(=O)n(C)c(=O)n3C)cc1	126 nM	457 nM	0.28	
Cn1c(=O)c2[nH]c(-c3ccccc3)cc2n(C)c1=O	479 nM	182 nM	2.6	
Cc1ccc(-c2cc3c(c(=O)n(C)c(=O)n3C)n2O)cc1		2240 nM		inhibition (Adenosine receptor A2a [8]): 8%
CCCn1c(=O)c2c(cc(-c3ccc(C)cc3)n2O)n(CCC)c1=O	398 nM	589 nM	0.66	
CCCn1c(=O)c2[nH]c(-c3ccc(OCC(=O)Nc4ccc(Br)cc4)cc3)cc2n(CCC)c1=O			14	Ki (Adenosine receptor A3 [6]): 199 nM; Ki (Adenosine receptor A1): 21 nM
Cc1ccc(-c2[nH]c3c(=O)n(C)c(=O)n(C)c3c2O)cc1	2450 nM	513 nM	4.8	
CCCn1c(=O)c2[nH]c(-c3ccc(C)cc3)cc2n(CCC)c1=O	631 nM	199 nM	3.2	solubility kinetic [4]: 6 µg/mL (≈ 18.4 µM); log K [5]: 0.97
CCCn1c(=O)c2[nH]c(-c3ccc(C(=O)O)cc3)c(O)c2n(CCC)c1=O	933 nM	338 nM	2.8	

Continued, in another order:

Ki (Adenosine receptor A2a [2])	Ki (Adenosine receptor A2b [3])	SMILES	Ratio Ki (HeLa [1])	other results
408 nM	35 nM	CCCn1c(=O)c2[nH]c(-c3ccco3)c(OS(=O)(=O)O)c2n(CCC)c1=O	11.7	
48 nM	44 nM	CCCn1c(=O)c2[nH]c(-c3ccc(O)cc3)cc2n(CCC)c1=O	1.1	
50 nM	54 nM	CCCn1c(=O)c2[nH]c(-c3ccccc3)c(O)c2n(CCC)c1=O	0.93	Ki (Adenosine receptor A3 [6]): 182 nM; Ki (Adenosine receptor A1): 83 nM
118 nM	11 nM	CCCn1c(=O)c2[nH]c(-c3ccc(O)cc3)c(O)c2n(CCC)c1=O	10.7	
145 nM	50 nM	CCCn1c(=O)c2[nH]c(-c3ccc([N+](=O)[O-])cc3)c(O)c2n(CCC)c1=O	2.9	
692 nM	68 nM	Cn1c(=O)c2[nH]c(-c3ccc(S(C)(=O)=O)cc3)c(O)c2n(C)c1=O	10.2	
100 nM	1 nM	CCCn1c(=O)c2[nH]c(-c3ccc(OCC(=O)Nc4ccc(Br)cc4)cc3)c(O)c2n(CCC)c1=O	100	Ratio Ki (HEK293): 79; Ki (Adenosine receptor A3 [6]): 1290 nM; Ki (Adenosine receptor A1): 79 nM; Kb (Adenosine receptor A2a [9]): 224 nM; Ratio Ki (HeLa [10]): 1290; Kb (Adenosine receptor A2b [11]): 0.468 nM
162 nM	8.9 nM	CCCn1c(=O)c2[nH]c(-c3ccc(N)cc3)cc2n(CCC)c1=O	18.2	solubility kinetic [4]: 6 µg/mL (≈ 18.4 µM); log K [5]: 1.21
324 nM	71 nM	CCCn1c(=O)c2[nH]c(-c3ccc(C(C)=O)cc3)c(O)c2n(CCC)c1=O	4.6	
468 nM	64 nM	CCCn1c(=O)c2[nH]c(-c3ccc(S(C)(=O)=O)cc3)c(O)c2n(C)c1=O	7.3	Ki (Adenosine receptor A1): 240 nM; inhibition (Adenosine receptor A3 [7]): 7%
166 nM	19 nM	CCCn1c(=O)c2[nH]c(-c3ccc(N)cc3)c(O)c2n(CCC)c1=O	8.7	solubility kinetic [4]: 30 µg/mL (≈ 87.6 µM); log K [5]: 0.96
148 nM	24 nM	CCCn1c(=O)c2[nH]c(-c3ccc(OC)cc3)c(O)c2n(CCC)c1=O	6.2	solubility kinetic [4]: 120 µg/mL (≈ 336 µM); log K [5]: 0.51
104 nM	23 nM	CCCn1c(=O)c2[nH]c(-c3ccco3)c(O)c2n(CCC)c1=O	4.5	
